Experimental data from ChEMBL document CHEMBL4359835, “Design, Synthesis, and Anti-RNA Virus Activity of 6'-Fluorinated-Aristeromycin Analogues” (J Med Chem, 2019).

Key:
[1] = […] CHIKV LS3 infected in African green monkey Vero E6 cells assessed as reduction in virus-induced cytopathic effect measured after 96 hrs post-infection by MTS assay; details: Chikungunya virus, LS3, Vero C1008, 96 h
[2] = […]; assay type: cell-based; details: Middle East respiratory syndrome-related coronavirus, EMC/2012, Vero, 72 h
Vero [3] = assay: Cytotoxicity against African green monkey Vero cells assessed as reduction in cell viability measured after 72 hrs by MTS assay; assay type: cell-based; details: chlorocebus sabaeus
In short: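 Uninfected Vero cells (20 000/well) were incubated with compound for 72 h, alongside MERS-CoV assays. Viability by MTS for 2–2.5 h, formaldehyde fixation, then A495 relative to untreated controls. Eight concentrations, quadruplicate; CC50 from nonlinear regression.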

[4] = (§1) Cytotoxicity against African green monkey Vero E6 cells assessed as reduction in cell viability measured after 72 hrs by MTS assay; assay type: cell-based, Vero C1008; details: chlorocebus sabaeus, Vero E6 cells (Vero C1008)
In short: (§2)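 Uninfected Vero E6 cells (10 000/well) were exposed to compound for 72 h, in parallel with SARS-CoV CPE assays. Eight concentrations in quadruplicate; CC50 by nonlinear regression.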

Adenosylhomocysteinase = Adenosylhomocysteinase (Homo sapiens, UniProt P23526); assay: Inhibition of human placental SAH hydrolase expressed in Escherichia coli JM109 using SAH as substrate preincubated for 10 mins followed by SAH addition and measured after 20 mins by […] reagent-based spectrophotometric method
Adenosylhomocysteinase, sequence (P23526 whole entry): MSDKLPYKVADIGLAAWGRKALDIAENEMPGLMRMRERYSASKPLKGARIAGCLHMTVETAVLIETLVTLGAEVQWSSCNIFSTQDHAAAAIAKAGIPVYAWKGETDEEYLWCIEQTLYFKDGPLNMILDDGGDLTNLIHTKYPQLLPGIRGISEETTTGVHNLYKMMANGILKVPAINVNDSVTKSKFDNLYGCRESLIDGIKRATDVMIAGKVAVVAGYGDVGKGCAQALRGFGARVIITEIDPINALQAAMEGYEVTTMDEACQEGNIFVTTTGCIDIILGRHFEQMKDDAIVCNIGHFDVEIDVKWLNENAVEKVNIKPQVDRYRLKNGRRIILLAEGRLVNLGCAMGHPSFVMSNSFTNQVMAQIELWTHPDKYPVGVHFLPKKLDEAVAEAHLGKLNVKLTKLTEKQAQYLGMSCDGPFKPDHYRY

[5] = […]; set-up: species or system SARS coronavirus Frankfurt 1; details: Severe acute respiratory syndrome-related coronavirus, Vero C1008, 72 h
Vero C1008 = assay: as §1; assay type: cell-based; details: chlorocebus sabaeus, vero c1008, 72 h; in short: as §2
Vero [6] = assay: Cytotoxicity against African green monkey Vero cells assessed as reduction in cell viability measured after 96 hrs by MTS assay; assay type: cell-based; details: chlorocebus sabaeus
In short: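 Uninfected Vero CCL81 cells (5000/well) were treated for 96 h in parallel with ZIKV CPE assays. Eight concentrations, quadruplicate; CC50 by nonlinear regression.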

[7] = Selectivity index, ratio of CC50 for African green monkey Vero E6 cells to EC50 for inhibition of RNA-dependent RNA polymerase in SARS-CoV Frankfurt1 infected in African green monkey Vero E6 cells assessed as reduction in virus-induced cytopathic effect; assay type: toxicity, Vero C1008; details: read-out: Ratio CC50/EC50
[8] = Selectivity index, ratio of CC50 for African green monkey Vero cells to EC50 for inhibition of RNA-dependent RNA polymerase in ZIKV SL0612 infected in African green monkey Vero cells assessed as reduction in virus-induced cytopathic effect; assay type: toxicity; details: read-out: Ratio CC50/EC50
In short: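 Vero CCL81 cells (5000/well) received ZIKV at MOI 0.05 in compound-containing infection medium. MTS was read at 96 hpi (A495, relative to uninfected), with uninfected cells run in parallel for CC50. Eight concentrations, quadruplicate; nonlinear regression; SI = CC50/EC50.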

[9] = Selectivity index, ratio of CC50 for African green monkey Vero E6 cells to EC50 for inhibition of RNA-dependent RNA polymerase in CHIKV LS3 infected in African green monkey Vero E6 cells assessed as reduction in virus-induced cytopathic effect; assay type: toxicity, Vero C1008; details: read-out: Ratio CC50/EC50
In short: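 Vero E6 cells (5000/well) were infected with CHIKV at MOI 0.005 in EMEM/25 mM HEPES/2% FCS containing compound. CPE was read by MTS at 96 hpi (A495, relative to uninfected). Uninfected cells were tested in parallel for CC50. Eight concentrations, quadruplicate; EC50 and CC50 by nonlinear regression; SI = CC50/EC50.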

[10] = Selectivity index, ratio of CC50 for African green monkey Vero cells to EC50 for inhibition of RNA-dependent RNA polymerase in MERS-CoV EMC/2012 infected in African green monkey Vero cells assessed as reduction in virus-induced cytopathic effect; assay type: toxicity; details: read-out: Ratio CC50/EC50
Chikungunya virus = assay: Antiviral activity against CHIKV LS3 infected in African green monkey Vero E6 cells assessed as log reduction in viral titer measured after 30 hrs post infection by plaque assay; assay type: functional, Vero C1008
[11] = system: Middle East respiratory syndrome-related coronavirus; assay: Antiviral activity against MERS-CoV EMC/2012 infected in African green monkey Vero cells assessed as log reduction in virus titre at >0.3 uM measured after 48 hrs viral infection by plaque assay; assay type: functional
Zika virus = assay: Antiviral activity against ZIKV SL0612 infected in African green monkey Vero cells assessed as log reduction in viral titre up to 1.5 uM measured at 48 hrs post infection by plaque assay; assay type: functional
In short: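 Vero E6 cells (7.5 × 10^4/well) adhered overnight in DMEM/8% FCS. ZIKV infection was at MOI 1 for 2 h at 37 °C in EMEM/2% FCS with compound (0–1.5 μM), followed by washing and 48 h in compound-containing medium. Supernatant titre was read by plaque assay on Vero CCL81. Duplicates in two independent experiments (n = 4).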

SARS-CoV = assay: Antiviral activity against SARS-CoV Frankfurt1 infected in African green monkey Vero E6 cells assessed as log reduction in viral titre at >0.3 uM measured at 48 hrs post infection by plaque assay; assay type: functional, Severe acute respiratory syndrome-related coronavirus, Frankfurt 1, Vero C1008
[12] = Partition coefficient, log P of the compound in liquid/aqueous phase by pH-metric method; assay type: physicochemical; details: octanol/water

## Nc1ncnc2c1ncn2[C@H]1[C@H](O)[C@H](O)[C@@H](CO)[C@@H]1F
[1]
  EC50: 0.53 µM

## Nc1ncnc2c1ncn2[C@H]1[C@H](O)[C@H](O)[C@@H](CO)[C@H]1F
[2]
  EC50: 0.2 µM
Vero [3]
  CC50: 0.6 µM
[4]
  CC50 at 72 h: > 100 µM
[1]
  EC50: > 100 µM

## O=c1ccn([C@H]2[C@H](O)[C@H](O)[C@@H](CO)[C@H]2F)c(=O)[nH]1
Adenosylhomocysteinase
  IC50: > 100 µM
[2]
  EC50: > 100 µM
[5]
  EC50: > 100 µM
Vero C1008
  CC50: > 100 µM
[1]
  EC50: > 100 µM

## Nc1ccn([C@H]2[C@H](O)[C@H](O)[C@@H](CO)C2(F)F)c(=O)n1
Adenosylhomocysteinase
  IC50: > 100 µM
[2]
  EC50: > 50 µM
Vero [3]
  CC50: > 50 µM
[5]
  EC50: > 100 µM
Vero C1008
  CC50: > 100 µM
Vero [6]
  CC50: > 100 µM
[1]
  EC50: > 100 µM

## CNc1ncnc2c1ncn2[C@H]1[C@H](O)[C@H](O)[C@@H](CO)[C@H]1F
Adenosylhomocysteinase
  IC50: 4.39 µM
[2]
  EC50: > 50 µM
Vero [3]
  CC50: > 50 µM
[5]
  EC50: > 100 µM
Vero C1008
  CC50: > 100 µM
Vero [6]
  CC50: > 100 µM
[1]
  EC50: > 100 µM

## CC(C)OC(=O)[C@H](C)N[P@](=O)(OC[C@@H]1[C@@H](O)[C@@H](O)[C@H](n2ccc(=O)[nH]c2=O)[C@@H]1F)Oc1ccccc1
Adenosylhomocysteinase
  IC50: > 100 µM
[2]
  EC50: > 50 µM
Vero [3]
  CC50: > 50 µM
[5]
  EC50: > 100 µM
Vero C1008
  CC50: > 100 µM
Vero [6]
  CC50: > 100 µM
[1]
  EC50: > 100 µM

## CC(C)OC(=O)[C@H](C)N[P@](=O)(OC[C@@H]1[C@@H](O)[C@@H](O)[C@H](n2ccc(=O)[nH]c2=O)C1(F)F)Oc1ccccc1
Adenosylhomocysteinase
  IC50: > 100 µM
[2]
  EC50: > 50 µM
Vero [3]
  CC50: > 50 µM
[5]
  EC50: > 100 µM
Vero C1008
  CC50: > 100 µM
Vero [6]
  CC50: > 100 µM
[1]
  EC50: > 100 µM

## CC(C)OC(=O)[C@H](C)N[P@](=O)(OC[C@@H]1[C@@H](O)[C@@H](O)[C@H](n2cnc3c(N)ncnc32)C1(F)F)Oc1ccccc1
Adenosylhomocysteinase
  IC50: > 100 µM
[2]
  EC50: 9.3 µM
Vero [3]
  CC50: > 50 µM
[5]
  EC50: 6.8 µM
[4]
  CC50 at 72 h: 12.5 to 25 µM
Vero [6]
  CC50: > 25 µM
[1]
  EC50: 1.95 µM
[7]
  selectivity ratio: > 3.7
[8]
  selectivity ratio: > 14.3
[9]
  selectivity ratio: > 6.4

## CNc1ncnc2c1ncn2[C@H]1[C@H](O)[C@H](O)[C@@H](CO)C1(F)F
Adenosylhomocysteinase
  IC50: 0.76 µM
[2]
  EC50: > 50 µM
Vero [3]
  CC50: 12.5 µM
[5]
  EC50: > 100 µM
Vero C1008
  CC50: > 100 µM
Vero [6]
  CC50: > 100 µM
[1]
  EC50: > 100 µM

## O=c1ccn([C@H]2[C@H](O)[C@H](O)[C@@H](CO)[C@@H]2F)c(=O)[nH]1
Adenosylhomocysteinase
  IC50: > 100 µM
[2]
  EC50: > 100 µM
Vero [3]
  CC50: > 100 µM
[5]
  EC50: > 100 µM
Vero [6]
  CC50: > 100 µM
[1]
  EC50: > 100 µM

## Nc1ncnc2c1ncn2[C@H]1[C@H](O)[C@H](O)[C@@H](CO)C1(F)F
Adenosylhomocysteinase
  IC50: 1.06 µM
[2]
  EC50: 0.2 µM
Vero [3]
  CC50: 3.2 µM
[5]
  EC50: 0.5 µM
[4]
  CC50 at 72 h: 1.25 to 5.9 µM
Vero [6]
  CC50: > 2.5 µM
[1]
  EC50: 0.13 µM
[10]
  selectivity ratio: 16
[7]
  selectivity ratio: 11.8
[8]
  selectivity ratio: > 9.6
Chikungunya virus
  FC: >2
[11]
  FC: 2.5
Zika virus
  FC: 1
SARS-CoV
  FC: 1.5
[12]
  logP: 0.02
[9]
  selectivity ratio: > 9.6

## O=c1ccn([C@H]2[C@H](O)[C@H](O)[C@@H](CO)C2(F)F)c(=O)[nH]1
Adenosylhomocysteinase
  IC50: > 100 µM
[2]
  EC50: > 50 µM
Vero [3]
  CC50: > 50 µM
[5]
  EC50: > 100 µM
Vero C1008
  CC50: > 100 µM
Vero [6]
  CC50: > 100 µM
[1]
  EC50: > 100 µM

## Nc1ccn([C@H]2[C@H](O)[C@H](O)[C@@H](CO)[C@H]2F)c(=O)n1
Adenosylhomocysteinase
  IC50: > 100 µM
[2]
  EC50: > 100 µM
Vero [3]
  CC50: > 100 µM
[5]
  EC50: > 100 µM
Vero C1008
  CC50: > 100 µM
Vero [6]
  CC50: > 100 µM
[1]
  EC50: > 100 µM

## Nc1ncnc2c1ncn2[C@@H]1C[C@H](CO)[C@@H](O)[C@H]1O [ARISTEROMYCIN]
[2]
  EC50: > 50 µM
Vero [3]
  CC50: 2 µM
[5]
  EC50: > 50 µM
[4]
  CC50 at 72 h: 2.4 to 6.3 µM
Vero [6]
  CC50: 2.4 µM
[1]
  EC50: 0.8 µM
